From PubChem
GalR3 antag = antagonists of human GalR3; AID 651719; 0.44% of 360,000 active; inhibition, % at 3 µM; HEK293 GalR3-CNG cAMP membrane potential fluorescence; galR3 body fused to GalR1 C-terminus;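 active = inhibition above the screen-wide average plus 3 SD, cut at about 13% in these data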;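 note: forskolin and galanin both at EC90 stimulate the cells; cAMP rise reported by CNG channel membrane potential dye signal; 0% = forskolin plus galanin with DMSO and 100% = forskolin alone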
Target sequence (O60755 1-299 limits assumed): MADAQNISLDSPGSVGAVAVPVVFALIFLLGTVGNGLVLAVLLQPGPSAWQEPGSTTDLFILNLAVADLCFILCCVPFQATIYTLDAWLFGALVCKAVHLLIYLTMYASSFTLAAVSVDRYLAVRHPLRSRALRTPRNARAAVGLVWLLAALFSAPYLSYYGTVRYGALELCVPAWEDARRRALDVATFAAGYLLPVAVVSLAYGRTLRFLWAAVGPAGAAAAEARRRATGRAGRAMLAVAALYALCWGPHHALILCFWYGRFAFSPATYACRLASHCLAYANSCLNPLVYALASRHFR
OX1R antag-1 = antagonists of human orexin 1 receptor; AID 434989; 0.43% of 330,000 active; O43613; inhibition, % at 5 µM; CHO/OX1R cells, Fluo-8 calcium fluorescence, orexin A;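 active = inhibition above its plate's threshold, mean inhibition of all tested compounds on the plate plus 3 SD, cut at about 37% in these data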;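 note: 0% = orexin A challenge wells and 100% = SB-334867-A antagonist wells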
CHO parental Ca = counter-screen for OX1R antagonists: effect in parental CHO cells; parental CHO-K1, ATP-induced calcium, Fluo-8 fluorescence; 0.63% of 330,000 active; inhibition, % at 5.6 µM;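 active = inhibition above that plate's mean sample inhibition plus 3 SD, cut at about 26% in these data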;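 note: 0% = ATP-challenged DMSO wells and 100% = DMSO wells without ATP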
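Test system: parental CHO cells; detection: calcium-sensitive Fluo-8 fluorescence; evaluation: percent inhibition of calcium signal; also added: ATP as calcium-mobilizing challenge; repeats: one well per compound; control set: ATP-challenged DMSO wells low, unchallenged DMSO wells high; compound: single nominal dose of 5.6 µM per compound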
OX1R antag-2 = OX1R (human) antagonism. O43613. OX1R-expressing cells, FRET antagonist read-out. inhibition, % at 6.6 µM. 1.8% of 330,000 active. AID 485270; in the data active = inhibition mostly above about 38%, no sharp cut-off; inactive = mostly below about 40%;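 note: 0% = agonist challenge alone and 100% = reference antagonist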
GPR7 antag = blocks human GPR7 receptor signaling; P48145; GPR7-expressing cells, fluorescence antagonist assay; inhibition, % at 4.4 µM; 1.1% of 290,000 active; in the data active = inhibition above about 16%, passing the limit was not always enough;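 note: cells stimulated with the agonist NPW; 0% = agonist with vehicle and 100% = vehicle without agonist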
Target sequence (P48145 whole entry, looked up): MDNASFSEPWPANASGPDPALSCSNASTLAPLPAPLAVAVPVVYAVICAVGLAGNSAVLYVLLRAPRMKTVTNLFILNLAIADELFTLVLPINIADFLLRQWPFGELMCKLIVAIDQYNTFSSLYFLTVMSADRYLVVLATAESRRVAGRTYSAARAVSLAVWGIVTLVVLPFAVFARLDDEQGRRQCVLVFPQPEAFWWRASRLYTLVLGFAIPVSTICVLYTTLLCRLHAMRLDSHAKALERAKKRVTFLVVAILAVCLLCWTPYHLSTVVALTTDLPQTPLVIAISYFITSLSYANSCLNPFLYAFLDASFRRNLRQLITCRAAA
GPR7 antag cf = confirmation of human GPR7 antagonists; GPR7-expressing cells, calcium fluorescence antagonist mode; shares compounds with GPR7 antag; AID 1952; inhibition, % at 4.4 µM; 52% of 2,400 active; in the data active = inhibition above about 24%;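 note: stimulated with the GPR7 agonist NPW; 0% = agonist plus vehicle and 100% = vehicle alone without agonist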
MCHR1 antag = antagonizes human MCHR1, a GPR7 antagonist counter-screen. shares compounds with GPR7 antag. MCHR1-expressing cells, fluorescence antagonist assay. inhibition, % at 4.4 µM. 62% of 2,400 active. AID 2148; in the data active = inhibition above about 22%;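 note: 0% = vehicle with agonist and 100% = vehicle without agonist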
Starred values were filed as active, the others as inactive; / = no result given. The list is not random: actives were taken first. Their share in the collection is about 3.1%.

SMILES	GalR3 antag	OX1R antag-1	CHO parental Ca	OX1R antag-2	GPR7 antag	GPR7 antag cf	MCHR1 antag
CCOc1cc(/C=C2\NC(=O)NC2=O)ccc1OC(C)C(=O)O (stereo unspecified)	-9	-12	-6	42*	32*	-16	-8
Cc1cc(Cl)ccc1OCC(=O)N1CCCN(C(=O)COc2ccc(Cl)cc2C)CC1	1	-16	-21	27	27*	12	20
CC(=O)NC1CCCc2c1cnn2-c1ccc(C(C)(C)C)cc1 (stereo unspecified)	-5	-3	3	8	-8	/	/
c1cncc(-c2nc(N3CCCCCC3)c3ccccc3n2)c1	0	-26	-24	30	-17	/	/
Cc1cccn2c(=O)c3cc(C(N)=S)c(=N)n(CCCN4CCOCC4)c3nc12	-3	-14	-12	64	-11	/	/
Cc1cc(/C=C(\C#N)c2nc3ccccc3[nH]2)c(C)n1C	5	-21	-20	21	-3	/	/
COC(=O)CSc1nc(N)c(C#N)c(CC(C)C)c1C#N	-5	-36	-3	17	26*	9	13
COc1ccc(CNC(=O)CCn2nc(C)c3c(C)n(-c4ccccc4)nc3c2=O)c(OC)c1	-7	10	5	13	-2	/	/
CC(C)COCC(CN(Cc1ccccc1)c1ccccc1)N1CCCC1 (stereo unspecified)	-6	-27	-23	10	46*	48*	31*
O=S1(=O)CC(N2CCSCC2)CN1Cc1cn(Cc2ccc(F)cc2)nn1 (stereo unspecified)	-4	/	/	/	/	/	/
C=CCC12C[C@@]3(O[C@H](c4ccc(C(F)(F)F)cc4)N=C3C[C@H](c3ccc(OC)cc3)[C@H]1C)N(Cc1ccc3c(c1)OCO3)C2=O	-9	/	/	/	/	/	/
CC(C)NC(=O)COc1coc(CN2CCN(Cc3ccccc3)CC2)cc1=O	-6	-4	-3	9	6	/	/
COc1ccc(OC)c(N(CC(=O)N2CCC(C)CC2)S(=O)(=O)c2ccccc2)c1	-10	-21	-15	31	26*	21	18
COc1ccc(-c2noc(C3CCCN(S(=O)(=O)c4ccc(C)c(Cl)c4)C3)n2)cc1OC (stereo unspecified)	-5	-5	-17	3	-2	/	/
Cc1cccc(N2CCN(CC(=O)Nc3ccc(S(=O)(=O)N4CCOCC4)cc3)CC2)c1C	-2	34	55*	26	33*	3	35*
Cc1ccc(C(=O)N2CCN(c3ccc(C(F)(F)F)cn3)CC2)o1	0	-5	-8	5	/	/	/
Cn1cccc1/C=C1\SC(=S)N(Nc2ccccc2)C1=O	-7	-22	-18	11	22*	17	23*
O=C(CSc1nc(O)cc(=O)n1C1CCCC1)Nc1cccc(Cl)c1Cl	3	3	-5	9	28*	15	7
COc1ccc(C(CNC(=O)c2ccc3c(c2)C(=O)N(CCC(C)C)C3=O)N2CCOCC2)cc1 (stereo unspecified)	0	-25	-34	9	29*	-2	12
O=C(Cc1cccs1)N(Cc1ccco1)C1(C(=O)NC2CCCCC2)CCCCC1	-9	-32	-2	15	44*	47*	52*
CCOC(=O)Cc1csc(NC(=O)C(C)c2ccc([N+](=O)[O-])cc2)n1 (stereo unspecified)	-6	-2	9	20	74*	49*	54*
O=c1oc2ccc(Br)cc2cc1-c1nc2ccccc2o1	-5	2	15	15	6	/	/
O=C(CSc1ccc2c(c1)OCCO2)NCC1CCCO1 (stereo unspecified)	-5	4	0	14	27*	-1	-1
O=C(/C=C/c1ccccc1)NC(NC(=S)Nc1ccc(C(=O)O)cc1)C(Cl)(Cl)Cl (stereo unspecified)	-2	1	3	20	-3	/	/
COc1cccc(CNC(=O)c2cc3c(C)nc4ccccc4c3o2)c1	/	-15	-4	9	-5	/	/
SMILES	GalR3 antag	OX1R antag-1	CHO parental Ca	OX1R antag-2	GPR7 antag	GPR7 antag cf	MCHR1 antag
CCOC(=O)N1CCC(NC(=S)Nc2ccc3nc(N4CCN(CC)CC4)cc(C)c3c2)CC1	-5	-23	-16	7	-16	/	/
CCN1CCN(c2oc(COc3ccc(-c4ccccc4)cc3)nc2C#N)CC1	-8	-10	-15	15	12	/	/
CCCN(CC(=O)Nc1ccc(F)c(F)c1F)CC(=O)Nc1c(Cl)cccc1Cl	-7	-16	-36	10	22*	25*	25*
O=[N+]([O-])c1cccc(NC(=S)Nc2nc(-c3ccccc3Cl)cs2)c1	-3	31	64*	31	27*	42*	55*
Cc1ccc(NC(=O)CN2C(=O)NC(C)(c3ccc(Cl)cc3)C2=O)cc1 (stereo unspecified)	-7	-9	4	8	23*	43*	29*
Cc1cc(NC(=O)CN2C(=O)NC(C)(c3ccc(OC(F)F)cc3)C2=O)no1 (stereo unspecified)	1	0	-7	-3	50*	51*	48*
CC(=O)N1Cc2cc(C(=O)NCC(F)(F)F)nc(-c3cccc(-c4cc5ccccc5o4)c3)c2[C@H]1CCO	-4	/	/	/	/	/	/
COc1ccc(C(CNC(=O)c2cccc(S(=O)(=O)N(C)c3ccccc3)c2)N2CCCC2)cc1 (stereo unspecified)	-7	-8	-13	13	/	/	/
S=C(NCC1CCCO1)N1CCN(c2nc(-c3ccc(Cl)cc3)cs2)CC1 (stereo unspecified)	2	-5	29	17	21*	58*	72*
CN(C(=O)COC(=O)CSc1ccccc1)c1c(N)n(Cc2ccccc2)c(=O)[nH]c1=O	-4	/	/	/	/	/	/
c1ccc(Nc2ccccc2Nc2ccccn2)nc1	-6	50*	49*	56*	53*	-4	-6
COc1ccccc1-c1nc(C#N)c(NCCCn2ccnc2)o1	0	-9	-6	20	-2	/	/
O=C(Nc1ccc(F)cc1)C(Sc1nnc2ccccn12)c1ccccc1 (stereo unspecified)	1	-17	-2	15	-10	/	/
Cc1cccc(N2C(=O)c3cccc4c(N(C)CCO)ccc(c34)C2=O)c1	/	46*	26	31	25*	34*	53*
COc1ccc(N(C(=O)c2ccco2)C(C(=O)NC2CCCC2)c2ccc(OC)c(OC)c2)cc1 (stereo unspecified)	-6	-35	-14	12	-3	/	/
CN1C(=O)C(/C(N)=N/NC(=O)c2ccccc2)C2CC1(C)Oc1ccccc12 (stereo unspecified)	-1	-4	-3	12	99*	9	-3
Cc1ccc2nc(C)c(CN3CCN(c4ccc([N+](=O)[O-])cc4Cl)CC3)n2c1	4	0	34	22	23*	52*	52*
O=C(Nc1ccc(Cl)cc1)N1CCCN(Cc2ccc(F)cc2)C1	-7	-5	-8	4	88*	43*	42*
CS(=O)(=O)c1ccc2nc(NC(=O)Nc3ccccc3F)sc2c1	-7	-10	-8	23	59*	36*	16
COc1ccc(Cl)cc1NC(=O)NC(C)C	-7	-2	1	5	3	/	/
